Test results taken from ChEMBL document CHEMBL4373706, “Discovery of Inhibitors of Aurora/PLK Targets as Anticancer Agents” (J Med Chem, 2019).
Values after ≈ are worked out from the molar mass of the structure shown. Active and inactive are the calls of the source. The calls are words filed in the database; no cut-off is given here.

Experiments:
A549 = experiment: Antiproliferative activity against human A549 cells measured after 48 hrs by MTT assay; assay type: functional, cell-based; conditions: A549, 48 h
Outline: (§1)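 Cells were exposed to a range of compound concentrations for 48 h. MTT reagent was then added and absorbance read at 490 nm. Viability was normalized to vehicle control set as 100%, from n = 3 independent experiments, and IC50 was taken from the dose–response curves.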

HCT-116 [1] = experiment: Cell cycle arrest in human HCT116 cells assessed as accumulation at G2/M phase at 5 uM measured after 24 to 48 hrs by propidium iodide staining-based flow cytometry (reference value: 3.37%); assay type: functional
HCT-116 [2] = experiment: Induction of apoptosis in human HCT116 cells measured after 48 hrs by Annexin V-FITC/propidium iodide staining-based flow cytometry; assay type: functional, cell-based
HCT-116 [3] = experiment: Antitumor activity against human HCT116 cells xenografted in BALB/c mouse assessed as survival rate at 10 mg/kg, iv administered every 3 days for 60 days relative to control; assay type: functional; conditions: HCT-116, iv
HCT-116 [4] = experiment: Antitumor activity against human HCT116 cells xenografted in BALB/c mouse assessed as mean survival days at 10 mg/kg, iv administered every 3 days for 60 days (reference value: 25 day); assay type: functional
[5] = Toxicity in BALB/c mouse xenografted with human HCT116 cells assessed as change in body weight at 1 to 5 mg/kg, iv administered every 3 days for 24 days measured post-last dose; assay type: organism-based; conditions: in vivo
[6] = molecular target: Serine/threonine-protein kinase PLK3 (Homo sapiens, UniProt Q9H4B4); experiment: Binding affinity to wild-type human partial length PLK3 (A42 to L334 residues) expressed in mammalian expression system measured after 1 hr by kinomescan method
Serine/threonine-protein kinase PLK3, sequence (Q9H4B4 whole entry, the tested form may be a part): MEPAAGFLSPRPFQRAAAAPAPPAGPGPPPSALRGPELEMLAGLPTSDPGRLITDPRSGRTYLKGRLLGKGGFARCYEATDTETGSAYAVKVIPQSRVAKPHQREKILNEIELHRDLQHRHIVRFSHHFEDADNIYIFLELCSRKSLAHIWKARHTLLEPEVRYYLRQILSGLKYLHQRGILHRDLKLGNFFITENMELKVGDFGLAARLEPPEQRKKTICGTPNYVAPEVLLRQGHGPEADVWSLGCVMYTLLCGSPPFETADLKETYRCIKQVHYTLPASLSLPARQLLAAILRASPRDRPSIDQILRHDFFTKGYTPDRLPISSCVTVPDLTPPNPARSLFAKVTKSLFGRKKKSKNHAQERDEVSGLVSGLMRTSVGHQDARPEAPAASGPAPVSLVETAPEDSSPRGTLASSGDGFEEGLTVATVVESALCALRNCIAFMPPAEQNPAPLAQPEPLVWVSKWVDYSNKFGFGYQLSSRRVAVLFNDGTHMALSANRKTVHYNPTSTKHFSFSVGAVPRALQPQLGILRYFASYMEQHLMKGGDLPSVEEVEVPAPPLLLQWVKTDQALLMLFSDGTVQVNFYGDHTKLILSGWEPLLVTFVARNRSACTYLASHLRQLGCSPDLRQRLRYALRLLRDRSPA
Outline: (§2)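 KINOMEscan competition binding assay. A 321-kinase panel was first screened at 10 μM compound, and binding affinities were then determined for Aurora and PLK family members.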

Homo sapiens = organism: Homo sapiens; experiment: Inhibition of AURKA/PLK1 in human HCT116 cells assessed as increase in histone H3 Ser10 phosphorylation measured after 24 to 48 hrs by Western blot analysis; assay type: cell-based
[7] = AUC (0 to infinity) in Sprague-Dawley rat at 10 mg/kg, iv administered […] by LC-MS/MS analysis; assay type: ADME, organism-based; design: dose 10 mg/kg, route intravenous, time infinity; conditions: in vivo
HCT-116 [8] = experiment: Induction of apoptosis in human HCT116 cells assessed as apoptotic cell population at 5 uM measured after 48 hrs by Annexin V-FITC/propidium iodide staining-based flow cytometry (reference value: 5.9%); assay type: functional
[9] = Cmax in Sprague-Dawley rat at 10 mg/kg, iv administered […] by LC-MS/MS analysis; assay type: ADME, organism-based; design: dose 10 mg/kg, route intravenous; conditions: in vivo
[10] = Lipid/water partition coefficient, log D of the compound; assay type: physicochemical
Calu-6 = experiment: Antiproliferative activity against human Calu6 cells measured after 48 hrs by MTT assay; assay type: functional, cell-based; conditions: Calu-6, 48 h; outline: as §1
[11] = Half life in Sprague-Dawley rat at 50 mg/kg, po administered via gastric gavage by LC-MS/MS analysis; assay type: ADME, organism-based; conditions: in vivo
[12] = molecular target: Serine/threonine-protein kinase PLK2 (Homo sapiens, UniProt Q9NYY3); experiment: Binding affinity to wild-type human partial length PLK2 (H58 to F354 residues) expressed in mammalian expression system measured after 1 hr by kinomescan method; outline: as §2
Serine/threonine-protein kinase PLK2, sequence (Q9NYY3 whole entry, the tested form may be a part): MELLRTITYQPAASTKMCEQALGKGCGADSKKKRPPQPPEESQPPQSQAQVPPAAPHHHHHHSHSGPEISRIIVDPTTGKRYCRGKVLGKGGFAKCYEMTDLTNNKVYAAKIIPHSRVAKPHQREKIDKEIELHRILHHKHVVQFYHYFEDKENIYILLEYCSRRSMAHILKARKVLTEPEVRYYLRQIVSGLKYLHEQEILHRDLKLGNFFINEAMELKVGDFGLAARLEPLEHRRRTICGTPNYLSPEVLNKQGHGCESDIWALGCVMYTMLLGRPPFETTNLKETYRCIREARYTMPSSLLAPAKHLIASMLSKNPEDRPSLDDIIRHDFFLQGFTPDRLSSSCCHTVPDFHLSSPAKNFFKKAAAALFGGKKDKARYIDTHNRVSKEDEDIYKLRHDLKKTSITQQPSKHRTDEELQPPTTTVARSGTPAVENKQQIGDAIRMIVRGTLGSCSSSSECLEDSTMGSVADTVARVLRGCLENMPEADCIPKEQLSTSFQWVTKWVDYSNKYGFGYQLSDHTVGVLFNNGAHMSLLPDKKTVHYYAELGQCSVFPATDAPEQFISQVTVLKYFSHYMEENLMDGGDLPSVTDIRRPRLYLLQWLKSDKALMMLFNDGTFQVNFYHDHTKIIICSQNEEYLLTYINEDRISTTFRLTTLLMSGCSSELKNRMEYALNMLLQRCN

HCT-116 [13] = experiment: Antiproliferative activity against human HCT116 cells measured after 48 hrs by MTT assay; assay type: functional, cell-based; conditions: HCT-116, 48 h; outline: as §1
[14] = Solubility of the compound in DMSO; assay type: physicochemical
Outline: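 Solubility of the compound measured at 25±0.2°C, separately in water and in DMSO; reported in µg/mL.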

Aurora kinase C = molecular target: T1, Aurora kinase C (Homo sapiens, UniProt Q9UQB9); experiment: Binding affinity to wild-type human full length AURKC (M1 to S275 residues) expressed in bacterial expression system measured after 1 hr by Kinomescan method; outline: as §2
T1 sequence (Q9UQB9 whole entry): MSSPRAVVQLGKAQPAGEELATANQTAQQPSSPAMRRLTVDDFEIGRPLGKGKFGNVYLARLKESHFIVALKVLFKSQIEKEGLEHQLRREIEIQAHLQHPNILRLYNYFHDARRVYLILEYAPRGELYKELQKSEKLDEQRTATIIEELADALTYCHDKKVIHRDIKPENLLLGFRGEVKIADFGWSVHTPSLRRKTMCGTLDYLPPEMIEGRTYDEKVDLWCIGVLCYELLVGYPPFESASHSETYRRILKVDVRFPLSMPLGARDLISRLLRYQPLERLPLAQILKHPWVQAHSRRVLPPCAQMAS

HCT-116 [15] = experiment: Antitumor activity against human HCT116 cells xenografted in BALB/c mouse assessed as reduction in tumor size at 10 mg/kg, iv administered every 3 days for 24 days measured at 3 days interval during compound dosing relative to control; assay type: functional; design: scale not given: the % may be the effect or the level left
HCT-116 [16] = experiment: Antitumor activity against human HCT116 cells xenografted in BALB/c mouse assessed as reduction in tumor growth at 5 mg/kg, iv administered every 3 days for 24 days measured at 3 days interval during compound dosing; assay type: functional, organism-based
[17] = molecular target: Serine/threonine-protein kinase PLK1 (Homo sapiens, UniProt P53350); experiment: Binding affinity to wild-type human partial length PLK1 (A33 to F325 residues) expressed in mammalian expression system measured after 1 hr by kinomescan method; outline: as §2
Serine/threonine-protein kinase PLK1, sequence (P53350 whole entry, the tested form may be a part): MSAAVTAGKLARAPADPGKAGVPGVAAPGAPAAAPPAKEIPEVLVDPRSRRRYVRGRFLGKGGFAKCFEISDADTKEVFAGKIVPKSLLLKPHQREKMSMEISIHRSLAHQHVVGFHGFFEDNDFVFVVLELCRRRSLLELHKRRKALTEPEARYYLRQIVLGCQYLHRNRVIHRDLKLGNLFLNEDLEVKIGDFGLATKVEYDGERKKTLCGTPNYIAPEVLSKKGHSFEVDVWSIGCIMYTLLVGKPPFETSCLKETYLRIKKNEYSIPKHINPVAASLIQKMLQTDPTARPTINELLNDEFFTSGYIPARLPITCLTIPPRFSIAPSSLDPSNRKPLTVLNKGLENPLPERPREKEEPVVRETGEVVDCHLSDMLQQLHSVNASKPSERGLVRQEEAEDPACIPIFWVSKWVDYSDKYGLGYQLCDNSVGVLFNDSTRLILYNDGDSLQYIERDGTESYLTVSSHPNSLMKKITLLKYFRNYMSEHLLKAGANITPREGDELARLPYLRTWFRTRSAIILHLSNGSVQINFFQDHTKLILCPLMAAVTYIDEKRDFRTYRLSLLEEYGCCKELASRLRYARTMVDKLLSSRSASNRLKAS

HCT-116 [18] = experiment: Cell cycle arrest in human HCT116 cells assessed as increase in accumulation at G2/M phase measured after 24 to 48 hrs by propidium iodide staining-based flow cytometry; assay type: functional
[19] = Toxicity in BALB/c mouse xenografted with human HCT116 cells assessed as change in body weight at 10 mg/kg, iv administered every 3 days for 24 days measured post-last dose; assay type: organism-based; conditions: in vivo
HCT-116 [20] = experiment: Induction of apoptosis in human HCT116 cells assessed as apoptotic cell population at 10 uM measured after 48 hrs by Annexin V-FITC/propidium iodide staining-based flow cytometry (reference value: 5.9%); assay type: functional
Aurora kinase A = molecular target: T2, Aurora kinase A (Homo sapiens, UniProt O14965); experiment: Binding affinity to wild-type human partial length AURKA (E122 to K401 residues) expressed in mammalian expression system measured after 1 hr by Kinomescan method; outline: as §2
T2 sequence (O14965 whole entry): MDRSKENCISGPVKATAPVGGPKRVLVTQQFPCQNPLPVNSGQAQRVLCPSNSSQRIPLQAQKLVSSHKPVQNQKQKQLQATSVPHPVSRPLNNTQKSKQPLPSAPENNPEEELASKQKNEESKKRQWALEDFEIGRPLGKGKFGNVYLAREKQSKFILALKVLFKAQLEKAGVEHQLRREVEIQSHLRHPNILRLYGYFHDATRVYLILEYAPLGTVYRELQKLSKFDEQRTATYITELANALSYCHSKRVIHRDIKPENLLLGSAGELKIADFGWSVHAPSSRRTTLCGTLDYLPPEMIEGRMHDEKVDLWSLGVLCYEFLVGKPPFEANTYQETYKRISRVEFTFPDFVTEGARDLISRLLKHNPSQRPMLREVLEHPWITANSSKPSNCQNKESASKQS

[21] = Cmax in Sprague-Dawley rat at 50 mg/kg, po administered via gastric gavage by LC-MS/MS analysis; assay type: ADME, organism-based; design: dose 50 mg/kg, route oral; conditions: in vivo
HCT-116 [22] = experiment: Antitumor activity against human HCT116 cells xenografted in BALB/c mouse assessed as survival rate at 1 mg/kg, iv administered every 3 days for 60 days relative to control; assay type: functional; conditions: HCT-116, iv

SMILES: O=C(Nc1ccc2cc(C(=O)Nc3nccs3)ccc2c1)c1ccc(Cl)c(Cl)c1
- IC50 (A549): 11600 nM
- Activity (HCT-116 [1]): 10.06%
- Activity (HCT-116 [2]): Dose-dependent effect
- survival at 10 mg/kg (HCT-116 [3]): 80%
- MSD (HCT-116 [4]): >20 days
- Activity [5]: Non-Toxic
- Kd [6]: 456 nM
- inhibition (Homo sapiens): Active
- AUC [7]: 1260.761 µg·h/mL
- Activity (HCT-116 [8]): 61.7%
- Cmax [9]: 78.5 µg/mL
- logD [10]: 4.8
- IC50 (Calu-6): 5300 nM
- half-life [11]: 11.8 h
- Kd [12]: 272 nM
- IC50 (HCT-116 [13]): 400 nM
- solubility [14]: 286 µg/mL (≈ 647 µM)
- Kd (Aurora kinase C): 289 nM
- Activity (HCT-116 [15]): 75%
- Activity (HCT-116 [16]): Active
- Kd [17]: 55 nM
- Activity (HCT-116 [18]): Dose-dependent effect
- Activity [19]: Toxic
- Activity (HCT-116 [20]): 91.4%
- Kd (Aurora kinase A): 23 nM
- Cmax [21]: 25.1 µg/mL
- survival at 1 mg/kg (HCT-116 [22]): > 25%
